# Source: ChEMBL document CHEMBL1154647, “Synthesis, spectral characterization and biological evaluation of phosphorylated derivatives of galanthamine” (Eur J Med Chem, 2010)
# How the values were obtained:
# [1] = Inhibition of superoxide dismutase in Wistar rat brain; format: tissue-based
# Catalase = molecular target: T1, Catalase (Rattus norvegicus, UniProt P04762); assay: Inhibition of catalase in Wistar rat brain
# T1 sequence (P04762 whole entry): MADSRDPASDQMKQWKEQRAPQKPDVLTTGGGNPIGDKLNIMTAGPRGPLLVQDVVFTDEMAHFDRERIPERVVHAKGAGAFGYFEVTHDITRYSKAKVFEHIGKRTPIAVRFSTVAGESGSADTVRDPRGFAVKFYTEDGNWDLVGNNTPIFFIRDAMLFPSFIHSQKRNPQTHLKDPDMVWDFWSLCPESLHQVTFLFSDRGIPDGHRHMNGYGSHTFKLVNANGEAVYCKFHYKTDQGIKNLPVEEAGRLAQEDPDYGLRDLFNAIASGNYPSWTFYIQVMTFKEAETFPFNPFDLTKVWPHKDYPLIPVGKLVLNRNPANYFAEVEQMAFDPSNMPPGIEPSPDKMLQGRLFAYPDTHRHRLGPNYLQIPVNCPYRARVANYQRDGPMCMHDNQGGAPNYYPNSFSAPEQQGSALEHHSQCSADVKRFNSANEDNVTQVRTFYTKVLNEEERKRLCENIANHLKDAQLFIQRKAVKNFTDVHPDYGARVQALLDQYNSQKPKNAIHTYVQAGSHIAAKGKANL
# Brain [2] = assay: Antioxidant activity in Wistar rat brain assessed as inhibition of lipid peroxidation; format: functional, tissue-based
# Brain [3] = assay: Antioxidant activity in Wistar rat brain assessed as superoxide dismutase content; format: functional
# Bacillus subtilis [4] = assay: Antibacterial activity against Bacillus subtilis after 18 hrs; format: functional
# Staphylococcus aureus [5] = assay: Antibacterial activity against Staphylococcus aureus at 1 mg/mL after 18 hrs by disc diffusion assay; format: functional; settings: read-out: IZ
# Procedure, shortened: (§1)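 Bacteria were grown in nutrient broth at 37 °C for 18 h on a rotary shaker at 150 rpm. Compounds were dissolved in DMF. Nutrient agar plates were dried at 35–36 °C for about 30 min, and test strains were spread on the surface. Discs were applied, and plates were inverted and incubated at 37 °C. A DMF blank was run.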
# Brain [6] = assay: Antioxidant activity in Wistar rat brain assessed as catalase content; format: functional
# Staphylococcus aureus [7] = assay: Antibacterial activity against Staphylococcus aureus after 18 hrs; format: functional
# Klebsiella pneumoniae [8] = assay: Antibacterial activity against Klebsiella pneumoniae after 18 hrs; format: functional
# Escherichia coli [9] = assay: Antibacterial activity against Escherichia coli at 1 mg/mL after 18 hrs by disc diffusion assay; format: functional; settings: read-out: IZ; procedure, shortened: as §1
# Bacillus subtilis [10] = assay: Antibacterial activity against Bacillus subtilis at 2 mg/mL after 18 hrs by disc diffusion assay; format: functional; settings: read-out: IZ; procedure, shortened: as §1
# Bacillus subtilis [11] = assay: Antibacterial activity against Bacillus subtilis at 1 mg/mL after 18 hrs by disc diffusion assay; format: functional; settings: read-out: IZ; procedure, shortened: as §1
# Escherichia coli [12] = assay: Antibacterial activity against Escherichia coli after 18 hrs; format: functional
# Klebsiella pneumoniae [13] = assay: Antibacterial activity against Klebsiella pneumoniae at 2 mg/mL after 18 hrs by disc diffusion assay; format: functional; settings: read-out: IZ; procedure, shortened: as §1
# Brain [14] = assay: Antioxidant activity in Wistar rat brain assessed as reduction in glutathione content; format: functional, tissue-based
# Procedure, shortened: (§2)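 Wistar rat brain was homogenised 1:40 (w/v) in 0.1 M phosphate buffer, pH 7.4, with 1 mM EDTA. Total glutathione (GSH + GSSG) and reduced GSH were assayed spectrophotometrically from optical density, using net rate against a standard-curve slope and intercept, times a dilution factor. Homogenate protein was measured by the Lowry method.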
# Brain [15] = assay: Antioxidant activity in Wistar rat brain assessed as glutathione content; format: functional; procedure, shortened: as §2
# Klebsiella pneumoniae [16] = assay: Antibacterial activity against Klebsiella pneumoniae at 1 mg/mL after 18 hrs by disc diffusion assay; format: functional; settings: read-out: IZ; procedure, shortened: as §1
# Staphylococcus aureus [17] = assay: Antibacterial activity against Staphylococcus aureus at 2 mg/mL after 18 hrs by disc diffusion assay; format: functional; settings: read-out: IZ; procedure, shortened: as §1
# Brain [18] = assay: Antioxidant activity in Wistar rat brain assessed as lipid peroxidation; format: functional, tissue-based
# Escherichia coli [19] = assay: Antibacterial activity against Escherichia coli at 2 mg/mL after 18 hrs by disc diffusion assay; format: functional; settings: read-out: IZ; procedure, shortened: as §1
Molecule,EC50 [1] [µg/mL],EC50 (Catalase) [µg/mL],EC50 (Brain [2]) [µg/mL],Activity (Brain [3]) [µg/mL],MIC (Bacillus subtilis [4]) [µg/mL],zone of inhibition at 1000 µg/mL (Staphylococcus aureus [5]) [mm],Activity (Brain [6]) [µg/mL],MIC (Staphylococcus aureus [7]) [µg/mL],MIC (Klebsiella pneumoniae [8]) [µg/mL],zone of inhibition at 1000 µg/mL (Escherichia coli [9]) [mm],zone of inhibition at 2000 µg/mL (Bacillus subtilis [10]) [mm],zone of inhibition at 1000 µg/mL (Bacillus subtilis [11]) [mm],MIC (Escherichia coli [12]) [µg/mL],zone of inhibition at 2000 µg/mL (Klebsiella pneumoniae [13]) [mm],EC50 (Brain [14]) [µg/mL],Activity (Brain [15]) [µg/mL],zone of inhibition at 1000 µg/mL (Klebsiella pneumoniae [16]) [mm],zone of inhibition at 2000 µg/mL (Staphylococcus aureus [17]) [mm],Activity (Brain [18]) [µg/mL],zone of inhibition at 2000 µg/mL (Escherichia coli [19]) [mm]
COc1ccc2c3c1O[C@H]1C[C@@H](OP(=O)(NCCN)N(CCCl)CCCl)C=C[C@@]31CCN(C)C2 (stereo partly specified),2.77,2.73,2.88,30.29,0.12,2.35,285.48,0.49,0.33,2.33,3.9,1.57,0.55,4.8,2.43,4.84,2.89,3.51,72.5,4.9
COc1ccc2c3c1O[C@H]1C[C@@H](OP(=O)(OCCO)N(CCCl)CCCl)C=C[C@@]31CCN(C)C2 (stereo partly specified),1.98,2.21,2.87,29.02,0.28,3.03,291.27,0.42,0.57,1.57,4.89,1.63,0.5,4.76,2.02,4.67,1.65,5.02,68.2,3.18
VITAMIN E [listing 1 of 2 here],,,,32.3,,,403,,,,,,,,,43.6,,,82.8,
COc1ccc2c3c1O[C@H]1C[C@@H](OP(=O)(NCCN)Oc4ccc([N+](=O)[O-])cc4)C=C[C@@]31CCN(C)C2 (stereo partly specified),1.91,1.81,1.99,29.73,0.15,1.84,295.92,0.75,0.38,1.02,4.91,1.93,0.62,6.11,1.89,5.06,2.78,5.09,75.9,3.73
COc1ccc2c3c1O[C@H]1C[C@@H](OP(=O)(Oc4ccc([N+](=O)[O-])cc4)SCCO)C=C[C@@]31CCN(C)C2 (stereo partly specified),1.55,4.25,2.64,29.69,0.1,2.5,288.58,0.29,0.36,3.62,3.06,1.81,0.34,5.01,1.49,4.77,2.36,4.91,72.8,4.38
COc1ccc2c3c1O[C@H]1C[C@@H](OP(=O)(Oc4ccc([N+](=O)[O-])cc4)OP(=O)(O)O)C=C[C@@]31CCN(C)C2 (stereo partly specified),2.69,2.92,3.33,29.55,0.19,2.38,287.38,0.76,0.28,2.42,3.78,2.05,0.46,5.45,2.15,4.22,1.88,4.56,72.2,4.97
COc1ccc2c3c1O[C@H]1C[C@@H](OP(=O)(NCCO)Oc4ccc([N+](=O)[O-])cc4)C=C[C@@]31CCN(C)C2 (stereo partly specified),2.57,4.94,2.81,29.37,0.21,1.59,284.32,0.81,0.42,1.62,4.16,1.53,0.44,5.44,1.08,4.72,2.43,3.94,72.5,4.44
VITAMIN E [listing 2 of 2 here],1.03,1.48,1.22,,,,,,,,,,,,0.99,,,,,
O=C1O[C@H]([C@@H](O)CO)C(O)=C1O [ASCORBIC ACID],0.99,,1.02,,,,385.46,,,,,,,,0.98,31.34,,,88.1,
O=C(N[C@H](CO)[C@H](O)c1ccc([N+](=O)[O-])cc1)C(Cl)Cl [CHLORAMPHENICOL],,,,,0.15,2.67,,0.2,0.13,2.02,2.99,1.02,0.25,4.02,,,3.62,3.08,,3.27
